Experimental data taken from ChEMBL document CHEMBL2163257 (J Med Chem, 2012).
Activity calls are given as the source filed them. The rule behind the calls is not given here.

How the values were obtained:
Histamine H2 receptor [1] = target: T1, Histamine H2 receptor (Homo sapiens, UniProt P25021); experiment: Intrinsic agonist activity at human H2R-Gsalphas expressed in Sf9 cells by steady state GTPase activity assay relative to histamine; type: functional
Method in brief: (§1)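 Steady-state GTPase assay with Sf9 membranes (5–20 µg protein) expressing hH2R- or gpH2R-Gsαs, in 50 mM Tris-HCl pH 7.4. Mix: 1.0 mM MgCl2, 100 µM EDTA, 100 nM GTP, 100 µM AppNHp, 5 mM creatine phosphate, creatine kinase, 0.2% BSA, ligand 0.1 nM–10 µM. After 2 min at 25 °C, [γ-32P]GTP or [γ-33P]GTP was added and reacted 20 min at 25 °C. Charcoal stop; released Pi counted. Emax referenced to histamine (1.0). Two to six experiments, duplicate.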

[2] = target: Histamine H2 receptor (Cavia porcellus) (UniProt P47747); experiment: Intrinsic agonist activity at guinea pig H2R-Gsalphas expressed in Sf9 cells by steady state GTPase activity assay relative to histamine; type: functional; method in brief: as §1
Chain of Histamine H2 receptor (Cavia porcellus) (P47747 whole entry): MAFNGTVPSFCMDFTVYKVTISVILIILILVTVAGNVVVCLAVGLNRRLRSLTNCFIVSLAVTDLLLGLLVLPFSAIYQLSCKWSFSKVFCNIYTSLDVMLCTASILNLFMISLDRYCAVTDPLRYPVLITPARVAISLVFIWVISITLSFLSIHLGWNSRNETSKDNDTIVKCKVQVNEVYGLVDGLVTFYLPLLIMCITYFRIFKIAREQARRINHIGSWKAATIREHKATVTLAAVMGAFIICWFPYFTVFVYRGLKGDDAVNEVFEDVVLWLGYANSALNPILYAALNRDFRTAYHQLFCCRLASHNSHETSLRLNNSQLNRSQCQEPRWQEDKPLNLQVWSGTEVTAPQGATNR

[3] = target: Histamine H2 receptor (Cavia porcellus) (UniProt P47747); experiment: Intrinsic agonist activity at H2R in spontaneously beating guinea pig right atrium assessed as increase in heart rate relative to histamine; type: functional, tissue-based; conditions: Cardiac atrium
Method in brief: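 Isolated spontaneously beating guinea pig right atrium. Ligand stocks (10 mM) and dilutions were made in fresh bath fluid. Tissue was washed for 30 min and equilibrated for 15 min. […] Emax is relative to maximal histamine heart-rate increase. Three to five experiments.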

Histamine H4 receptor [4] = target: T2, Histamine H4 receptor (Homo sapiens, UniProt Q9H3N8); experiment: Agonist activity at human H4R-RGS19 Galphai2 Gbeta1gamma2 expressed in Sf9 cells by steady state GTPase activity assay relative to histamine; type: functional
T2 sequence (Q9H3N8 whole entry): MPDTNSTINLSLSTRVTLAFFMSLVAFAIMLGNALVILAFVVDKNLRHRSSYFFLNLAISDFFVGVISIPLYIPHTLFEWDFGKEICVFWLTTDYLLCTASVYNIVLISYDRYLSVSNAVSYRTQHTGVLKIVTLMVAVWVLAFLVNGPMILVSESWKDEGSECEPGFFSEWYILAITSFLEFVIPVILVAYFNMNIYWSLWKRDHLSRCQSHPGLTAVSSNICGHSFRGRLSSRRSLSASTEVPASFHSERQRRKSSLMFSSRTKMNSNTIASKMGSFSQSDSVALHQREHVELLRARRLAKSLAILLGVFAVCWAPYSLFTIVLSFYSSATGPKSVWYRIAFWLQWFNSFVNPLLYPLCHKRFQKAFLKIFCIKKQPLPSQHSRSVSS
Method in brief: (§2)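 Sf9 membranes coexpressing hH4R-RGS19 with Gαi2 and Gβ1γ2 were assayed for GTP hydrolysis with 5.0 mM MgCl2 and 100 mM NaCl (final), 100 nM GTP, 50 mM Tris-HCl pH 7.4. Ligands spanned 0.1 nM–1 mM. Preincubation was 2 min, then 20 min at 25 °C with [γ-32P]GTP or [γ-33P]GTP. Charcoal quench; Pi counted. Sigmoidal nonlinear regression; efficacy relative to histamine.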

Histamine H4 receptor [5] = target: T2, Histamine H4 receptor; experiment: Agonist activity at human H4R-RGS19 Galphai2 Gbeta1gamma2 expressed in Sf9 cells at 0.1 nM to 1 mM by steady state GTPase activity assay; type: functional; method in brief: as §2
Histamine H3 receptor = Histamine H3 receptor (Homo sapiens, UniProt Q9Y5N1); experiment: Agonist activity at human H3R-Galphai2-Gbeta1gamma2-RGS4 expressed in Sf9 cells 0.1 nM to 1 mM by steady state GTPase activity assay; type: functional
Chain of Histamine H3 receptor (Q9Y5N1 whole entry): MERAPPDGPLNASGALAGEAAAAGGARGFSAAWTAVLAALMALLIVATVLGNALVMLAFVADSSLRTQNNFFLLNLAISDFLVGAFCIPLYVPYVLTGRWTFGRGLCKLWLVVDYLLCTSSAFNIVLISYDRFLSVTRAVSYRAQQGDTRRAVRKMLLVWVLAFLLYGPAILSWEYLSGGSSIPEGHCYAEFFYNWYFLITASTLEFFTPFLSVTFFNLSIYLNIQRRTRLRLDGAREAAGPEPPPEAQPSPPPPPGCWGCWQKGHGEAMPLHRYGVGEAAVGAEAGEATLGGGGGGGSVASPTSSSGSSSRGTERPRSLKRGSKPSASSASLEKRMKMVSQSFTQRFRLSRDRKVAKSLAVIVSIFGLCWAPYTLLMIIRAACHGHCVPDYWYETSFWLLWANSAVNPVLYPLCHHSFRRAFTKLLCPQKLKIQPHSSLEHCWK

Histamine H2 receptor [6] = target: T1, Histamine H2 receptor; experiment: Agonist activity at human H2R-Gsalphas expressed in Sf9 cells at 0.1 nM to 10 uM by steady state GTPase activity assay
Histamine H2 receptor [7] = target: T1, Histamine H2 receptor; experiment: Potency index, ratio of pEC50 for compound to pEC50 for histamine at human H2R-Gsalphas expressed in Sf9 cells at 0.1 nM to 10 uM by steady state GTPase activity assay
Method in brief: (§3)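 Sf9 membranes expressing human or guinea pig H2R-Gsαs fusion protein, 1.0 mM MgCl2, ATP, 100 nM GTP, AppNHp, creatine phosphate/kinase, BSA, Tris pH 7.4. Agonists 0.1 nM–10 μM, [γ-32P/33P]GTP hydrolysis 20 min at 25 °C, Pi counted. Curves fit by sigmoidal nonlinear regression. Potency given relative to histamine (set to 1.0). Two to six independent experiments in duplicate.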

Histamine H2 receptor [8] = target: Histamine H2 receptor (Cavia porcellus, UniProt P47747); experiment: Agonist activity at guinea pig H2R-Gsalphas expressed in Sf9 cells at 0.1 nM to 10 uM by steady state GTPase activity assay; type: functional
Chain of Histamine H2 receptor (Cavia porcellus, UniProt P47747) (P47747 whole entry): as the sequence (P47747 whole entry) above
Method in brief: as §1, with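 “counted.” for “counted. Emax referenced to histamine (1.0).”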

[9] = target: Histamine H2 receptor (Cavia porcellus) (UniProt P47747); experiment: Potency index, ratio of pEC50 for compound to pEC50 for histamine at guinea pig H2R-Gsalphas expressed in Sf9 cells at 0.1 nM to 10 uM by steady state GTPase activity assay; method in brief: as §3
[10] = Selectivity index, ratio of EC50 for human H2R-Gsalphas to EC50 for guinea pig H2R-Gsalphas by steady state GTPase activity assay
[11] = target: Histamine H1 receptor (Homo sapiens) (UniProt P35367); experiment: Antagonist activity at human H1R-RGS4 expressed in Sf9 cells by steady state GTPase activity assay; type: functional
Chain of Histamine H1 receptor (Homo sapiens) (P35367 whole entry): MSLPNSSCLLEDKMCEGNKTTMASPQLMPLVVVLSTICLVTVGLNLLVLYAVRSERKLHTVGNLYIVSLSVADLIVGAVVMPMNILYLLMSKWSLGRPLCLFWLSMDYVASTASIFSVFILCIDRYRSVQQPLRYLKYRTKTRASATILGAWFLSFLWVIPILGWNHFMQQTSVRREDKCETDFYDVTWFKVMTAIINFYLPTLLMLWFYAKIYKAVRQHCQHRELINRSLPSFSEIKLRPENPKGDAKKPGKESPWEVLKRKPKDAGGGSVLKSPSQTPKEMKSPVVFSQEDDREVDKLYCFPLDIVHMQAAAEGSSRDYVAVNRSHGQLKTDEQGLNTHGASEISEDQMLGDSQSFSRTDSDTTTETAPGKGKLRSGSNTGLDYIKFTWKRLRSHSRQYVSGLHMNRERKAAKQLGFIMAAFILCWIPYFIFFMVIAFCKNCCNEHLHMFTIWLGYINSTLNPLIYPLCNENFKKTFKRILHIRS
Method in brief: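 Sf9 membranes (5–20 μg protein) co-expressing human H1R with RGS4. Reaction with 1.0 mM MgCl2, 100 μM ATP, 100 nM GTP, AppNHp, creatine phosphate/kinase, 0.2% BSA, 50 mM Tris-HCl pH 7.4. Histamine 100 nM with test ligand 10 nM–1 mM. [γ-32P/33P]GTP added, 20 min at 25 °C. Charcoal stop, released Pi counted. pKB from sigmoidal nonlinear fits.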

[12] = Agonist activity at human H2R-C17Y-A271D Gsalphas mutant containing human H2 receptor E2 loop expressed in Sf9 cells by steady state GTPase activity assay; type: functional
Method in brief: (§4)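 Mutant H2R-Gsαs fusion proteins in Sf9 membranes were tested by steady-state GTPase hydrolysis: 1.0 mM MgCl2, 100 nM GTP, AppNHp/creatine phosphate regeneration, pH 7.4 Tris, 20 min at 25 °C with [γ-32P/33P]GTP, charcoal separation of Pi.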

[13] = Agonist activity at guinea pig H2R hE2 loop Gsalphas mutant containing human H2 receptor E2 loop expressed in Sf9 cells by steady state GTPase activity assay; type: functional; conditions: Cavia porcellus; method in brief: as §4
[14] = target: Histamine H2 receptor (Cavia porcellus) (UniProt P47747); experiment: Agonist activity at H2R in spontaneously beating guinea pig right atrium assessed as increase in heart rate in presence of 100 uM H2R antagonist cimetidine; type: functional, tissue-based; conditions: Cardiac atrium

T1 sequence (P25021 whole entry): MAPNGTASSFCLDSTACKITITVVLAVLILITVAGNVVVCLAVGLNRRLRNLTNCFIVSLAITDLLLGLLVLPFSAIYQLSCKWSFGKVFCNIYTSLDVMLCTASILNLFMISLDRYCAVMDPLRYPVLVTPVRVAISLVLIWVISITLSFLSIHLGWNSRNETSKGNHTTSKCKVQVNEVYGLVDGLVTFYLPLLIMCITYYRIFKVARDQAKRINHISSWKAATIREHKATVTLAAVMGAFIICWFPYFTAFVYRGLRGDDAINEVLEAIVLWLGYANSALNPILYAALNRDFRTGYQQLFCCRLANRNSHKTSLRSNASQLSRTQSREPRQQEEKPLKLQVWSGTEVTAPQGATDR

| SMILES | Intrinsic activity (Histamine H2 receptor [1]) | Intrinsic activity [2] | Intrinsic activity [3] | Activity [12] | Activity [13] | other results |
| --- | --- | --- | --- | --- | --- | --- |
| Cc1nc(N)sc1CCCN/C(N)=N/C(=O)CCCCCCCC(=O)/N=C(\N)NCCCc1sc(N)nc1C | 0.48 | 0.9 | 0.71 | – | – | – |
| N/C(=N\C(=O)CCCCC(=O)/N=C(\N)NCCCc1c[nH]cn1)NCCCc1c[nH]cn1 | 0.68 | 1 | – | – | – | Intrinsic activity (Histamine H4 receptor [4]): 0.42; EC50 (Histamine H4 receptor [5]): 79.4 nM; EC50 (Histamine H3 receptor): > 10000 nM |
| N/C(=N\C(=O)CCCCCCC(=O)/N=C(\N)NCCCc1c[nH]cn1)NCCCc1c[nH]cn1 | 0.77 | 1.18 | – | – | – | Intrinsic activity (Histamine H4 receptor [4]): 0.51; EC50 (Histamine H4 receptor [5]): 41.7 nM; EC50 (Histamine H2 receptor [6]): 56.2 nM; Ratio (Histamine H2 receptor [7]): 22.4; EC50 (Histamine H2 receptor [8]; read-out: pEC50 (converted)): 3.24 nM; Ratio [9]: 372; Ratio EC50 [10]: 17.4; pKb [11]: 6.7; EC50 (Histamine H3 receptor): 4.17 nM |
| N/C(=N\C(=O)CCCCCCCCCCCCCCC(=O)/N=C(\N)NCCCc1cnc(N)s1)NCCCc1cnc(N)s1 | 0.14 | 0.59 | – | – | – | – |
| N/C(=N\C(=O)CCCCCCCCCCCCCCCCCCCCC(=O)/N=C(\N)NCCCc1cnc(N)s1)NCCCc1cnc(N)s1 | – | 0.36 | – | – | – | – |
| N/C(=N\C(=O)CCCCCCCCC(=O)/N=C(\N)NCCCc1c[nH]cn1)NCCCc1c[nH]cn1 | 0.81 | 0.98 | 0.91 | Active | Active | Intrinsic activity (Histamine H4 receptor [4]): 0.44; EC50 (Histamine H4 receptor [5]): 8.51 nM; EC50 (Histamine H3 receptor): 1.78 nM |
| Cc1nc(N)sc1CCN [AMTHAMINE] | 0.91 | 1.04 | 0.95 | – | – | – |
| NC(=NCCCc1nnc[nH]1)NC(=O)CCCCCCCCC(=O)NC(N)=NCCCc1nnc[nH]1 | – | – | – | – | – | EC50 (Histamine H2 receptor [6]): 151 nM |
| Cc1nc(N)sc1CCCN/C(N)=N/C(=O)CCCCCCCCCCCCCCCCCCCCC(=O)/N=C(\N)NCCCc1sc(N)nc1C | – | 0.58 | 0.62 | – | – | – |
| Cc1nc(N)sc1CCCN/C(N)=N/C(=O)CCCCCCCCC(=O)/N=C(\N)NCCCc1sc(N)nc1C | 0.53 | 0.79 | 0.62 | Active | Active | – |
| Cc1nc(N)sc1CCCN/C(N)=N/C(=O)CCCCCCCCC(=O)/N=C(\N)NCCCc1cnc(N)s1 | 0.75 | 0.89 | – | Active | Active | – |
| N/C(=N\C(=O)CCCCCCCCC(=O)/N=C(\N)NCCCc1cnc(N)s1)NCCCc1cnc(N)s1 | 0.75 | 0.94 | – | Active | Active | – |
| Cc1nc(N)sc1CCCN/C(N)=N/C(=O)CCc1ccccc1 | 0.79 | 0.76 | – | – | – | – |
| Cc1nc(N)sc1CCCN/C(N)=N/C(=O)CCCCCCC(=O)/N=C(\N)NCCCc1sc(N)nc1C | 0.62 | 0.81 | 0.64 | Active | Active | – |
| N/C(=N\C(=O)CCCCCCCCC(=O)/N=C(\N)NCCCc1ncn[nH]1)NCCCc1ncn[nH]1 | 0.49 | 0.95 | – | – | – | – |
| N/C(=N\C(=O)CCCCCCC(=O)/N=C(\N)NCCCc1cnc(N)s1)NCCCc1cnc(N)s1 | 0.79 | 1 | – | Active | Active | – |
| N/C(=N\C(=O)CCCCCCCCCCCCCCCCCCCCC(=O)/N=C(\N)NCCCc1c[nH]cn1)NCCCc1c[nH]cn1 | – | 0.19 | – | – | – | – |
| Cc1nc(N)sc1CCCN/C(N)=N/C(=O)CCCCCCCCCCCCCCC(=O)/N=C(\N)NCCCc1sc(N)nc1C | 0.12 | 0.51 | 0.53 | Active | Active | – |
| Cc1nc(N)sc1CCCN/C(N)=N/C(=O)CCCCCCCCC(=O)/N=C(\N)NCCCc1c[nH]cn1 | 0.76 | 1.01 | – | Active | Active | Intrinsic activity (Histamine H4 receptor [4]): 0.52; EC50 (Histamine H4 receptor [5]): 8.51 nM; EC50 (Histamine H3 receptor): 2.88 nM |
| Cc1nc(N)sc1CCCNC(=N)NC(=O)CCCCCCCCC(=O)NC(=N)NCCCc1sc(N)nc1C | – | – | – | – | – | EC50 (Histamine H2 receptor [8]; read-out: EC50): 0.39 nM |
| Cc1nc(N)sc1CCCN/C(N)=N/C(=O)CCCCCCCCCCC(=O)/N=C(\N)NCCCc1sc(N)nc1C | 0.46 | 0.66 | 0.46 | – | – | – |
| Cc1nc(N)sc1CCCN/C(N)=N/C(=O)CCCCC(=O)/N=C(\N)NCCCc1sc(N)nc1C | 0.68 | 0.9 | 0.88 | – | – | %max [14]: 46% |
| N/C(=N\C(=O)CCCCCCCCCCCCCCC(=O)/N=C(\N)NCCCc1c[nH]cn1)NCCCc1c[nH]cn1 | 0.29 | 0.85 | – | – | – | EC50 (Histamine H4 receptor [5]): 339 nM; EC50 (Histamine H3 receptor): > 1000 nM |
| N=C(NCCCc1cnc[nH]1)NC(=O)CCCCCCCCCCCCCCCCCCCCC(=O)NC(N)=NCCCc1cnc[nH]1 | – | – | – | – | – | EC50 (Histamine H4 receptor [5]): > 1000 nM; EC50 (Histamine H3 receptor): 447 nM |
